Experimental data reported in article PMC10131263 (Chemical & Biomedical Imaging, 2023).

Tests used:
[1] = tested on: HUVECs; assay: Fluorescence microscopy of beacon uptake and activation, HUVECs; assay type: cell-based, human; details: 2.5 μM, 24 h incubation, fluorescence microscopy Cy5 channel
Outline: (§1)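 Cells (patient-derived SFs or donated HUVECs) seeded at 5 × 10^3 per well in 8-chamber slides. After 24 h the medium was changed and test compound added to 2.5 µM final for a further 24 h. Cells washed, fixed in 4% paraformaldehyde for 20 min and mounted with DAPI. Imaged on an inverted microscope: Cy5 620/60 ex, 665 long-pass em; exposure 200 ms for SFs, 1500 ms for HUVECs.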

[2] = tested on: MMP-13 expressing SFs; assay: Fluorescence microscopy of beacon uptake and activation, SFs; assay type: cell-based, human; details: 2.5 μM, 24 h incubation, fluorescence microscopy Cy5 channel
Outline: as §1

Pyro-glgfrvgk-BHQ3 [DPPMMP13B]
Intracellular pyro fluorescence in HUVECs (negligible MMP-13 expression) [1]: negligible fluorescence
Intracellular pyro fluorescence in MMP-13 + SFs [2]: negligible fluorescence
